Tests used:
[1] = target: T1, Amyloid-beta precursor protein (Homo sapiens, UniProt P05067); test: Inhibitory concentration against beta-amyloid-42 (Abeta42) secretion was evaluated in human neuroglioma cells (H4-APP695NL); type: functional, cell-based
Method in brief: (§1)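 H4-APP695NL human neuroglioma cells (APP695 Swedish K595N/M596L) seeded at 2 × 10^5/well and grown 24 h to confluence. Increasing compound concentrations added overnight; DMSO 1% as vehicle. Supernatant Aβ42 or Aβ40 measured by electrochemiluminescence immunoassay: biotinylated 4G8 plus C-terminus-specific rabbit antibodies, captured on streptavidin beads.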
Target sequence in this assay (P05067 18-770 limits assumed): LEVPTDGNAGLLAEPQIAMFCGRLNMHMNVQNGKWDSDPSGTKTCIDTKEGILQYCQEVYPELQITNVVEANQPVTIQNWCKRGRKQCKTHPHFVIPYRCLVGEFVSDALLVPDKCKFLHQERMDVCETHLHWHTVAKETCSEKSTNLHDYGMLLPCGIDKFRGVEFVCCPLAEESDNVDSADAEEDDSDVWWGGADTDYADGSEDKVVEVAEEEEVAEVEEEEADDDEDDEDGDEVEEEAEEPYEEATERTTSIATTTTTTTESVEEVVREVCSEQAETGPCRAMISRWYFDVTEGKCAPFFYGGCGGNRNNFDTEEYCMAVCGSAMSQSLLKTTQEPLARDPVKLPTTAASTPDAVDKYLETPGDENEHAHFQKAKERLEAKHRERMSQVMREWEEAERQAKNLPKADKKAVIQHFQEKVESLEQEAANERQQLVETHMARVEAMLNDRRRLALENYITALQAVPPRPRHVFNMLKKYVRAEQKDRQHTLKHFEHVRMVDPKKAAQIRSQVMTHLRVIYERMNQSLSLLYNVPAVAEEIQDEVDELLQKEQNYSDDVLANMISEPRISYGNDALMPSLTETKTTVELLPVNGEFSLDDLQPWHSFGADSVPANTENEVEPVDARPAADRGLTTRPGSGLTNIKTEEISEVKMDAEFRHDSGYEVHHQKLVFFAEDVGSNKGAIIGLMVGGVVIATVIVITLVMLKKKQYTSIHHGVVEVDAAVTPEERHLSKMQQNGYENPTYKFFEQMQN

[2] = target: T2, Prostaglandin G/H synthase 1 (Rattus norvegicus) (UniProt Q63921); test: Percent inhibition against cyclooxygenase-1 at 100 uM in rat blood
T2 sequence (whole entry): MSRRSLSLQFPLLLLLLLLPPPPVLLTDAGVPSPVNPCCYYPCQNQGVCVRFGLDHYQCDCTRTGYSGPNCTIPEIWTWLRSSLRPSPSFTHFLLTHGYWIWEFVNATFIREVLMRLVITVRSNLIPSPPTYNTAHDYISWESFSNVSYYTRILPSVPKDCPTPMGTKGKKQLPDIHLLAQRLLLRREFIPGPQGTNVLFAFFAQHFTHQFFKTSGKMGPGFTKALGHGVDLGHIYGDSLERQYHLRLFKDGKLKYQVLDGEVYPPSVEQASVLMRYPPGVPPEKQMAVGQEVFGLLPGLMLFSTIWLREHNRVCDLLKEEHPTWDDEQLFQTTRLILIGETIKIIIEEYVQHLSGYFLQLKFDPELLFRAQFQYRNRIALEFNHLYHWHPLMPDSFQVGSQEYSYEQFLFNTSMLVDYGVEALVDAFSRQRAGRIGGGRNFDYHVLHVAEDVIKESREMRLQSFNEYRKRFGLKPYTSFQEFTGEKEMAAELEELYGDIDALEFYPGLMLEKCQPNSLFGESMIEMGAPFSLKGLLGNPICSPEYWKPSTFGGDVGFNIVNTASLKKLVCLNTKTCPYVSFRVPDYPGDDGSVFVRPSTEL
Method in brief: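 Fresh rat whole blood preincubated 1 h at 37 °C with compound (100 μM) or DMSO (0.3% final). Stimulated 30 min with A23187 calcium ionophore; plasma thromboxane B2 measured by radioimmunoassay.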

CYP1A2 = target: T3, CYP1A2 (Homo sapiens, UniProt P05177); test: Interaction with human cytochrome P450 isoform 1A2 expressed in baculovirus-insect cells at 100 uM; type: ADME
T3 sequence (P05177 whole entry): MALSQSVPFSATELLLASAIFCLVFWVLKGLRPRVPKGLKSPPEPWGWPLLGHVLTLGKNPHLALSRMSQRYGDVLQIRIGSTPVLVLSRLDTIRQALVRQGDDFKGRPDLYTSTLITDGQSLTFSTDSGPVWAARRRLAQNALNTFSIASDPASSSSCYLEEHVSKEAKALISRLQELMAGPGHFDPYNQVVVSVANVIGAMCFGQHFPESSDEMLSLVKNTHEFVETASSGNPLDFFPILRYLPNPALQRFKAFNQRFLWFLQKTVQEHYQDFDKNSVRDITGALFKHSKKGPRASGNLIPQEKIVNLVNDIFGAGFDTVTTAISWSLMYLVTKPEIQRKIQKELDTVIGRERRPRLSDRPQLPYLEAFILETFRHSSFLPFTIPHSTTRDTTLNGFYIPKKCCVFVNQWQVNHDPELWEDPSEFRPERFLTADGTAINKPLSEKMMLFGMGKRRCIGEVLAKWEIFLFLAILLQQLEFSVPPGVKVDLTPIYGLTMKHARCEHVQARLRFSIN
Method in brief: (§2)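 Microsomes from baculovirus-insect cells expressing human CYP1A2, 2C9, 2C19, 2D6 or 3A4. Compound serially diluted with an NADPH-regenerating mix (16.3 μM NADP+, 0.83 mM glucose-6-phosphate, 0.83 mM MgCl2, 0.4 U/mL G6PDH). Pre-warmed 10 min at 37 °C, then isoform-specific substrate added in 0.35 M potassium phosphate pH 7.4. Fluorometric read-out; IC50 by nonlinear regression.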

CYP2D6 = CYP2D6 (Homo sapiens, UniProt P10635); test: Interaction with human cytochrome P450 isoform 2D6 expressed in baculovirus-insect cells at 100 uM; type: ADME; method in brief: as §2
CYP2C9 = CYP2C9 (Homo sapiens, UniProt P11712); test: (§3) Interaction with human cytochrome P450 isoform 2C9 expressed in baculovirus-insect cells at 100 uM; type: ADME; method in brief: as §2
CYP3A4 = CYP3A4 (Homo sapiens, UniProt P08684); test: Interaction with human cytochrome P450 isoform 3A4 expressed in baculovirus-insect cells at 100 uM; type: ADME; method in brief: as §2
CYP2C19 = CYP2C19 (Homo sapiens, UniProt P33261); test: Interaction with human cytochrome P450 isoform 2C19 expressed in baculovirus-insect cells at 100 uM; type: ADME; method in brief: as §2
[3] = target: T1, Amyloid-beta precursor protein; details: at 100 µM
Target sequence in this assay (P05067 whole entry): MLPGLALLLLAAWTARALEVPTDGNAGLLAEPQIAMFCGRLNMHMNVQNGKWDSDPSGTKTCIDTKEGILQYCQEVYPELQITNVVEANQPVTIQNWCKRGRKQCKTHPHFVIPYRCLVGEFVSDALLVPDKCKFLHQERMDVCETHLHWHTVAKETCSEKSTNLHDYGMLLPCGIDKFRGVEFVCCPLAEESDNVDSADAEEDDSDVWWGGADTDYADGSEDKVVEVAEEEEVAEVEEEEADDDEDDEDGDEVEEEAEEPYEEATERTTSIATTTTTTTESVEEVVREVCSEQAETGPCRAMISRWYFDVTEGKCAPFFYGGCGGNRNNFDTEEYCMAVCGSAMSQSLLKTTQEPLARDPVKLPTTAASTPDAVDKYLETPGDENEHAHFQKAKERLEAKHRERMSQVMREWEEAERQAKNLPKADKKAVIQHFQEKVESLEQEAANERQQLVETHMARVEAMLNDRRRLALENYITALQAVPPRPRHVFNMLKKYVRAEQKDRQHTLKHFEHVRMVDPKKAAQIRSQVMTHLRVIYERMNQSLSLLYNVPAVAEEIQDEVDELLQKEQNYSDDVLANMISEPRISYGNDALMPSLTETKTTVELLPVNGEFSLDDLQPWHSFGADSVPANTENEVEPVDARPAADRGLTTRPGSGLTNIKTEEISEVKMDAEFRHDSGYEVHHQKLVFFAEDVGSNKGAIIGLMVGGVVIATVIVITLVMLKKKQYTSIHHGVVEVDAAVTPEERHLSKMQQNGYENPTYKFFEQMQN

[4] = Concentration ratio in cerebrospinal fluid and plasma; details: rat
[5] = In vivo steady state metabolic clearance of the compound; details: rat
[6] = target: T1, Amyloid-beta precursor protein; test: Concentration required to inhibit A beta 40 peptide at 100 uM; method in brief: as §1
Target sequence in this assay (P05067 whole entry): as above

[7] = Area under curve after administration to rats at adose of 2.5 mg/kg orally; type: ADME, organism-based; design: dose 2.5 mg/kg, route oral; details: rat, in vivo, po
[8] = Area under curve after administration to rats at adose of 0.5 mg/kg intravenously; type: ADME, organism-based; design: dose 0.5 mg/kg, route intravenous; details: rat, in vivo, iv
Cytochrome P450 2C19 [9] = target: T4, Cytochrome P450 2C19 (Homo sapiens, UniProt P33261); test: Interaction with human cytochrome P450 isoform 2C19 expressed in baculovirus-insect cells; type: ADME; method in brief: as §2
[10] = Maximum time corresponding to maximum concentration after administration to rats at a dose of 0.5 mg/kg intravenously; type: ADME, organism-based; design: dose 0.5 mg/kg, route intravenous; details: rat, in vivo, iv
[11] = Maximal concentration in rats after 0.5 mg/kg intravenous dose; type: ADME, organism-based; design: dose 0.5 mg/kg, route intravenous; details: rat, in vivo
[12] = Total body clearance after administration to rats at a dose of 0.5 mg/kg intravenously; type: ADME, organism-based; design: dose 0.5 mg/kg, route intravenous; details: rat, in vivo, iv
[13] = Maximum time corresponding to maximum concentration after administration to rats at a dose of 2.5 mg/kg orally; type: ADME, organism-based; design: dose 2.5 mg/kg, route oral; details: rat, in vivo, po
[14] = Elimination phase half-life after administration to rats at a dose of 2.5 mg/kg orally; type: ADME, organism-based; design: dose 2.5 mg/kg, route oral; details: rat, in vivo, po
[15] = Elimination phase half-life after administration to rats at a dose of 0.5 mg/kg intravenously; type: ADME, organism-based; design: dose 0.5 mg/kg, route intravenous; details: rat, in vivo, iv
[16] = Maximal concentration in rats after 2.5 mg/kg oral dose; type: ADME, organism-based; design: dose 2.5 mg/kg, route oral; details: rat, in vivo
Caco-2 = test: Permeability in the Caco-2 cell; high absorption; type: ADME, cell-based; details: human
Method in brief: (§4)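 Caco-2 monolayers on polycarbonate Transwell inserts, 2 h at 37 °C. Apical and basolateral solutions analysed by LC-MS/MS (SRM). Papp = Cb·Vb/(C0·A·t).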

[17] = target: T1, Amyloid-beta precursor protein; test: Inhibition of A beta 40 peptide 100 um
Target sequence in this assay (P05067 whole entry): as above

[18] = Absolute oral bioavailability after administration to rats at a dose of 2.5 mg/kg orally; details: rat, in vivo
[19] = Area under curve after administration to rats at a dose of 7.6 mg/kg orally; type: ADME, organism-based; design: dose 7.6 mg/kg, route oral; details: rat, in vivo, po
[20] = Area under curve after administration to rats at adose of 1.5 mg/kg intravenously; type: ADME, organism-based; design: dose 1.5 mg/kg, route intravenous; details: rat, in vivo, iv
[21] = Maximum time corresponding to maximum concentration after administration to rats at a dose of 7.6 mg/kg orally; type: ADME, organism-based; design: dose 7.6 mg/kg, route oral; details: rat, in vivo, po
[22] = Maximum time corresponding to maximum concentration after administration to rats at a dose of 1.5 mg/kg intravenously; type: ADME, organism-based; design: dose 1.5 mg/kg, route intravenous; details: rat, in vivo, iv
[23] = Absolute oral bioavailability after administration to rats at a dose of 7.6 mg/kg orally; type: ADME, organism-based; details: rat, in vivo
[24] = Maximal concentration in rats after 1.5 mg/kg intravenous dose; type: ADME, organism-based; design: dose 1.5 mg/kg, route intravenous; details: rat, in vivo
[25] = Intestinal drug absorption was estimated in vitro using human colon adenocarcinoma (Caco-2) cell monolayers; type: ADME; method in brief: as §4
[26] = target: T5, Prostaglandin G/H synthase 1 (Rattus norvegicus, UniProt Q63921); test: Concentration required to inhibit cyclooxygenase-1 in rat blood
T5 sequence (Q63921 whole entry): T2 sequence (whole entry)
Method in brief: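 Fresh rat whole blood was preincubated 1 h at 37 °C with compound (100 μM or a concentration series; DMSO 0.3% final). It was then stimulated 30 min with the Ca²⁺ ionophore A23187. Thromboxane B2 in the plasma was measured by radioimmunoassay.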

[27] = Total body clearance after administration to rats at a dose of 1.5 mg/kg intravenously; type: ADME, organism-based; design: dose 1.5 mg/kg, route intravenous; details: rat, in vivo, iv
[28] = Elimination phase half-life after administration to rats at a dose of 7.6 mg/kg orally; type: ADME, organism-based; design: dose 7.6 mg/kg, route oral; details: rat, in vivo, po
[29] = Elimination phase half-life after administration to rats at a dose of 1.5 mg/kg intravenously; type: ADME, organism-based; design: dose 1.5 mg/kg, route intravenous; details: rat, in vivo, iv
Cytochrome P450 2C19 [30] = target: T4, Cytochrome P450 2C19; test: Compound was tested for interaction with baculovirus-insect cells expressing human cytochrome P450; No interactions at 100 uM; type: ADME
[31] = Maximal concentration in rats after 7.6 mg/kg oral dose; type: ADME, organism-based; design: dose 7.6 mg/kg, route oral; details: rat, in vivo
Cytochrome P450 2C9 = Cytochrome P450 2C9 (Homo sapiens, UniProt P11712); test: as §3; type: ADME; method in brief: as §2
Sequence of Cytochrome P450 2C9 (P11712 whole entry): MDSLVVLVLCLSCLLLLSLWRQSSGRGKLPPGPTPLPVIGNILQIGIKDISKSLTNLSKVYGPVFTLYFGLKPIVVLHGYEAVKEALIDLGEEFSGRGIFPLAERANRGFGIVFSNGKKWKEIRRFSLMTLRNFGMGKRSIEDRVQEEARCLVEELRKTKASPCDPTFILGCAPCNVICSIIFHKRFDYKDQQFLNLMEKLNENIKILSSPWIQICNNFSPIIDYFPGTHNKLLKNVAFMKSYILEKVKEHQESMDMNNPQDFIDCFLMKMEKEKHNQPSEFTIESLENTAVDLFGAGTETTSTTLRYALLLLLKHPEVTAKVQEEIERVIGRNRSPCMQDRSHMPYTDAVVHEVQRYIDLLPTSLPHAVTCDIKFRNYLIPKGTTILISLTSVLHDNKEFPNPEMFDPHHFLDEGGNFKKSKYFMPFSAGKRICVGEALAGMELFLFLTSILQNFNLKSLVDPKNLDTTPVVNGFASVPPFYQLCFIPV

Sequence of CYP3A4 (P08684 whole entry, canonical isoform): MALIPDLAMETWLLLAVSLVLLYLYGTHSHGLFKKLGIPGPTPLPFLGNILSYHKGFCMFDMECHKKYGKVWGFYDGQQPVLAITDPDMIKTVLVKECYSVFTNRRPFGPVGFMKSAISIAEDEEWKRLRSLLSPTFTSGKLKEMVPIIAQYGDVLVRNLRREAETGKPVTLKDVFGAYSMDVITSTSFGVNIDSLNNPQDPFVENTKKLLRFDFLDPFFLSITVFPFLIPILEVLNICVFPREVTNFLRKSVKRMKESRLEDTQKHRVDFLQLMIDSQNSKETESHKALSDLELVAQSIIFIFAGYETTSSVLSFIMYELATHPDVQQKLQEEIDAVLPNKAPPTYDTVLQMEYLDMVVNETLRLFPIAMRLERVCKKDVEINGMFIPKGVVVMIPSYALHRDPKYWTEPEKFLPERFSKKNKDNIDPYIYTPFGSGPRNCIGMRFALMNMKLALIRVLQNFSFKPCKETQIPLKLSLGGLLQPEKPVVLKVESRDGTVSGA
Sequence of CYP2C19 (P33261 whole entry, canonical isoform): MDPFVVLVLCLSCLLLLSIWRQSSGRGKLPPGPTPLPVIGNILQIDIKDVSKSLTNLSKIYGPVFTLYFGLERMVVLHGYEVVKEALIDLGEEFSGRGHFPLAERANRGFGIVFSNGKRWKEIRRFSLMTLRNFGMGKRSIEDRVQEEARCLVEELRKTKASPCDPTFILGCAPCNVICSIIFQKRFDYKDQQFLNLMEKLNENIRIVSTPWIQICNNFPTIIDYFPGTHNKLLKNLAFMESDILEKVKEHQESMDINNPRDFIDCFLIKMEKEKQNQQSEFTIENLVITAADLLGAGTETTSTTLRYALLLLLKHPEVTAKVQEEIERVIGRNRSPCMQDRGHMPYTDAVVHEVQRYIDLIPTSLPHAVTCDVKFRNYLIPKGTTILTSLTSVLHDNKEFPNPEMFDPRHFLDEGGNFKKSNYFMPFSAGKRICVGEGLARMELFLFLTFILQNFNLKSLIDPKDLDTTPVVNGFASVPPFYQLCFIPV
Sequence of CYP2C9 (P11712 whole entry, canonical isoform): as the sequence (P11712 whole entry) above
T4 sequence (P33261 whole entry, canonical isoform): as the sequence (P33261 whole entry, canonical isoform) above
Sequence of CYP2D6 (P10635 whole entry, canonical isoform): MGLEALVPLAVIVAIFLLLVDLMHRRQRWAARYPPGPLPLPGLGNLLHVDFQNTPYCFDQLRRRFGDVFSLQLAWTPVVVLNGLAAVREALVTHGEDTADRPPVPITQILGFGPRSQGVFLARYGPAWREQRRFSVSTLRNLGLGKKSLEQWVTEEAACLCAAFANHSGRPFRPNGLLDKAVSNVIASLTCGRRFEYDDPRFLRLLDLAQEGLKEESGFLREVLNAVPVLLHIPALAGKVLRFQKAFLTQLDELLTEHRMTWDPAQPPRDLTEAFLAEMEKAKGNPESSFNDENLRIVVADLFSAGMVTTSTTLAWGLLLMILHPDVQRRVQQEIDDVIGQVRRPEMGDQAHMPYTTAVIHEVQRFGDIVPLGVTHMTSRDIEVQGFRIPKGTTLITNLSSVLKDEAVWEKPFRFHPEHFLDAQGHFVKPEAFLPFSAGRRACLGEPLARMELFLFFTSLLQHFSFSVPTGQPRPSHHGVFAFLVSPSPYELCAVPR

## CC(c1ccc(-c2ccc(C(F)(F)F)cc2)c(F)c1)c1nnn[nH]1 (configuration not stated)
[1]
  IC50: 114 µM
[2]
  inhibition: 9%
CYP1A2
  inhibition at 100 µM: > 50%
CYP2D6
  inhibition at 100 µM: > 50%
CYP2C9
  inhibition at 100 µM: > 50%
CYP3A4
  inhibition at 100 µM: > 50%
CYP2C19
  inhibition at 100 µM: > 50%
[3]
  inhibition: 43%

## CC(c1ccc(-c2ccc(C(F)(F)F)cc2)c(F)c1)c1noc(O)n1 (configuration not stated)
CYP2C9
  inhibition at 100 µM: > 50%
CYP3A4
  inhibition at 100 µM: > 50%
CYP2C19
  inhibition at 100 µM: > 50%
[3]
  inhibition: 46%
[4]
  Ratio: 2.1%
[5]
  Clearance: 5.3 mL/h

## CC(C(=O)NS(C)(=O)=O)c1ccc(-c2ccc(C(F)(F)F)cc2)c(F)c1 (configuration not stated)
CYP1A2
  inhibition at 100 µM: > 50%
CYP2D6
  inhibition at 100 µM: > 50%
CYP2C9
  inhibition at 100 µM: > 50%
CYP3A4
  inhibition at 100 µM: > 50%
CYP2C19
  inhibition at 100 µM: > 50%
[3]
  inhibition: 34%
[4]
  Ratio: 1.7%
[5]
  Clearance: 3.1 mL/h

## COC(=O)C(C)c1ccc(-c2cc(Cl)cc(Cl)c2)c(F)c1 (configuration not stated)
[6]
  inhibition: 45%

## O=C(O)C1(c2ccc(-c3ccc(C(F)(F)F)cc3)c(F)c2)CC1
[7]
  AUC: 2613 µg/h/mL
[8]
  AUC: 575 µg/h/mL
Cytochrome P450 2C19 [9]
  IC50: 71 µM
[1]
  IC50: 111 µM
[10]
  Tmax: 4.8 min
[11]
  Cmax: 14400 ng/mL
[12]
  Clearance: 0.015 mL/min/kg
[2]
  inhibition: < 1%
[13]
  Tmax: 4 h
[14]
  half-life: 32.8 h
[15]
  half-life: 36.2 h
[16]
  Cmax: 54900 ng/mL
Caco-2
  Absoption: High
[3]
  inhibition: 55%
[17]
  Inhibition: 22%
[4]
  Ratio: 1.8%
[5]
  Clearance: 0.52 mL/h
[18]
  bioavailability: 90.9%

## CC(C(=O)O)c1ccc(-c2ccccc2)c(F)c1 (configuration not stated) [FLURBIPROFEN]
[19]
  AUC: 311 µg/h/mL
[20]
  AUC: 78 µg/h/mL
[1]
  IC50: 305 µM
[21]
  Tmax: 0.5 h
[22]
  Tmax: 0.3 h
[23]
  bioavailability: 78.3%
[24]
  Cmax: 9100 ng/mL
[25]
  Papp: > 5 ×10⁻⁶ cm/s
[26]
  IC50: 0.17 µM
[27]
  Clearance: 0.318 mL/min/kg
[28]
  half-life: 4.9 h
[29]
  half-life: 5.1 h
Cytochrome P450 2C19 [30]
  Inhibition: No interactions
[31]
  Cmax: 49100 ng/mL
[3]
  inhibition: 30%
[5]
  Clearance: 13.9 mL/h

## CC(C(=O)O)c1ccc(-c2csc3ccccc23)c(F)c1 (configuration not stated)
[1]
  IC50: 83 µM
[25]
  Papp: > 5 ×10⁻⁶ cm/s
[2]
  inhibition: 68%
Cytochrome P450 2C9
  Activation: > 50%
[3]
  inhibition: 96%

From ChEMBL document CHEMBL1141070, “Synthesis and biological activity of flurbiprofen analogues as selective inhibitors of beta-amyloid(1)(-)(42) secretion” (J Med Chem, 2005)
